Reference: ChEMBL document CHEMBL4014311, “Discovery of a Hepatitis C Virus NS5B Replicase Palm Site Allosteric Inhibitor (BMS-929075) Advanced to Phase 1 Clinical Studies” (J Med Chem, 2017)

What was measured:
[1] = Inhibition of HCV genotype 1b NS5B replicase C316N mutant infected in human HuH7 cells assessed as reduction of viral replication after 3 days by luciferase reporter assay; type: cell-based, Hepatitis C virus subtype 1b; settings: Hepatitis C virus, Huh-7, 72 h
[2] = system: Hepatitis C virus; assay: Antiviral activity against HCV genotype 1a infected in human HuH7 cells after 3 days by luciferase reporter assay; type: functional, cell-based, Hepacivirus hominis, subtype 1a; settings: Hepatitis C virus, subtype 1a, Huh-7, 72 h; read-out: EC50
[3] = Drug uptake in Sprague-Dawley rat plasma at 6 mg/kg, po via gavage after 6 hrs by LC-MS/MS analysis; type: ADME, organism-based
In short: (§1)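 Fasted rats were dosed orally in 90:10 PEG-400/ethanol; 6 h livers came from satellite animals. In the screening variant, n = 2 and plasma was taken to 6 h with livers at the terminal point. Livers were rinsed, blotted, weighed and homogenized in 2 volumes of 80% acetonitrile in HBSS per gram, then centrifuged. Supernatant and plasma were analysed by LC/MS/MS.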

[4] = Half life in dog liver microsomes; type: ADME, Canis lupus familiaris, microsome
[5] = Lipophilicity, log D of the compound at pH 6.5 by shake flask method; type: physicochemical; settings: buffer
[6] = Half life in rat liver microsomes; type: ADME, microsome
[7] = biological target: T1, Nuclear receptor subfamily 1 group I member 2 (Homo sapiens, UniProt O75469); assay: Transactivation of PXR (unknown origin); type: ADME
T1 sequence (O75469 whole entry): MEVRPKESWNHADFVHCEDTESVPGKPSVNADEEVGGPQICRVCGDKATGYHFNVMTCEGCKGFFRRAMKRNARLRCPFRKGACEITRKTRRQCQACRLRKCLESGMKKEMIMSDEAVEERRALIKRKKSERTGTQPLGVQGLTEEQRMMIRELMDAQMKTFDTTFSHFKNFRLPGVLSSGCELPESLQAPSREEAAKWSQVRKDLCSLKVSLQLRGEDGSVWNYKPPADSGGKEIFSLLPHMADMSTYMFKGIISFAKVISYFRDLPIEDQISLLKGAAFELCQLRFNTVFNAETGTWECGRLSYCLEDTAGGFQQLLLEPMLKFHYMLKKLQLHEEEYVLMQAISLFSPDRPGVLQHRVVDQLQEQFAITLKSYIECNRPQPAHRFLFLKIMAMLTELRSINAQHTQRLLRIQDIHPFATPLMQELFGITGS

[8] = Clearance in Sprague-Dawley rat at 6 mg/kg, po via gavage by LC-MS/MS analysis; type: ADME, organism-based; settings: in vivo
[9] = biological target: T2, Cytochrome P450 2C8 (Homo sapiens, UniProt P10632); assay: Inhibition of microsomal CYP2C8 (unknown origin); type: ADME
T2 sequence (P10632 whole entry): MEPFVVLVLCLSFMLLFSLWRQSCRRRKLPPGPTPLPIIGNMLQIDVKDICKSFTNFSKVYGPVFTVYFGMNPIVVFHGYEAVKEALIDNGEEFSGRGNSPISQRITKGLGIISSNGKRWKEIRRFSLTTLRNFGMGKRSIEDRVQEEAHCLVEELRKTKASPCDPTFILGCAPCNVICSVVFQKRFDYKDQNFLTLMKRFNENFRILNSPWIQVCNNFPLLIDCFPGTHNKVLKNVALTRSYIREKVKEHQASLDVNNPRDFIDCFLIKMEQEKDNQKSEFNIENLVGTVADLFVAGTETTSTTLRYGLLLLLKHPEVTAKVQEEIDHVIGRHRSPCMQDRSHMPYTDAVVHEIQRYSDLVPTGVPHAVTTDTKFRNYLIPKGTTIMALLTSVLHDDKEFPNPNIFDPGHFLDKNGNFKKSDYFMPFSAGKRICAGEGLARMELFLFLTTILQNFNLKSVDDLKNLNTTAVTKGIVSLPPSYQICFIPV

[10] = biological target: Cytochrome P450 3A4 (Homo sapiens, UniProt P08684); assay: Inhibition of microsomal CYP3A4 (unknown origin); type: ADME
Chain of Cytochrome P450 3A4 (P08684 whole entry): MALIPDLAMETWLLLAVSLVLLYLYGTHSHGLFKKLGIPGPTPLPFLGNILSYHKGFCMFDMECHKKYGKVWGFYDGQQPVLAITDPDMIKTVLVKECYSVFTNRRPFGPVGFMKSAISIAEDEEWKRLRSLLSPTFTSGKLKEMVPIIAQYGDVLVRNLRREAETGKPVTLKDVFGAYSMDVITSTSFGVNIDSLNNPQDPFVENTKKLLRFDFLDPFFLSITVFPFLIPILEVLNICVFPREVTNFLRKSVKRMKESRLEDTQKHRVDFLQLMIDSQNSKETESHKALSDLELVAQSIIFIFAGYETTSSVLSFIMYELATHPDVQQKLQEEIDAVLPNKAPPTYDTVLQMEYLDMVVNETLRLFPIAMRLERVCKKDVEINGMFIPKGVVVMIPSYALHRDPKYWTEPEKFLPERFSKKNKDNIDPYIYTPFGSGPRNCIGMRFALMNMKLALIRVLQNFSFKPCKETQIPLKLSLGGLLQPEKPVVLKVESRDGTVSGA

[11] = Half life in human liver microsomes; type: ADME, microsome
[12] = Metabolic stability in rat liver microsomes assessed as parent compound remaining after 10 mins; type: ADME, microsome; settings: read-out: Stability
[13] = Membrane permeability at pH 7.4 by PAMPA; type: physicochemical; settings: read-out: permeability
[14] = Metabolic stability in human liver microsomes assessed as parent compound remaining after 10 mins; type: ADME, microsome; settings: read-out: Stability
[15] = Drug uptake in Sprague-Dawley rat liver at 6 mg/kg, po via gavage after 6 hrs by LC-MS/MS analysis; type: ADME, organism-based; settings: read-out: Drug uptake; in short: as §1
[16] = Half life in monkey liver microsomes; type: ADME, Macaca mulatta, microsome; settings: rhesus monkey
[17] = system: Hepatitis C virus; assay: Antiviral activity against HCV genotype 1b infected in human HuH7 cells after 3 days by luciferase reporter assay; type: functional, cell-based, Hepacivirus hominis; settings: Hepatitis C virus, genotype 1b, Huh-7, 72 h; read-out: EC50
[18] = Ratio of drug uptake in Sprague-Dawley rat liver to plasma at 6 mg/kg, po administered via gavage after 24 hrs by LC/MS/MS analysis; type: ADME, organism-based
In short: (§2)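 Rats fasted overnight, then dosed by gavage at 6 mg/kg in 90:10 PEG-400/ethanol (v/v). Plasma sampled serially from cannula into EDTA tubes predose and at 15, 30, 45, 60 min and 2, 4, 6, 8, 24 h; n = 3. Livers removed at 6 h (satellite animals) and 24 h, homogenized in 80% acetonitrile/HBSS, assayed by LC/MS/MS. Tmax taken directly from observed data.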

[19] = AUC in Sprague-Dawley rat at 6 mg/kg, po administered via gavage by LC/MS/MS analysis; type: ADME, organism-based; settings: in vivo
In short: (§3)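 Rats were fasted overnight with free access to water, then dosed by gastric gavage with an […] solution in 90:10 PEG-400/ethanol (v/v), n = 3 per group. EDTA plasma was sampled predose and at 15, 30, 45, 60 min and 2, 4, 6, 8, 24 h, then assayed by LC/MS/MS. Parameters come from noncompartmental analysis: Cmax observed directly, AUC by linear/log trapezoidal summation, F as dose-normalized PO/IV AUC ratio.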

[20] = Tmax in Sprague-Dawley rat at 6 mg/kg, po administered via gavage by LC/MS/MS analysis; type: ADME, organism-based; settings: in vivo; in short: as §2
[21] = system: Rattus norvegicus; assay: Volume of distribution at steady state in Sprague-Dawley rat at 2 mg/kg, iv by LC/MS/MS analysis; type: ADME, organism-based; settings: in vivo
In short: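 Rats received a 2 mg/kg IV dose in 90:10 PEG-400/ethanol as a 10 min constant-rate jugular infusion. Blood collected predose and at 10, 15, 30, 45, 60 min and 2, 4, 6, 8, 24 h; n = 3. Plasma analyzed by LC/MS/MS. Vss derived by noncompartmental analysis of IV data.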

[22] = Cytotoxicity against human HuH7 cells after 3 days by CellTiter-Blue assay; type: cell-based, Huh-7
[23] = system: Hepatitis C virus; assay: Ratio of EC50 for HCV genotype 1b infected in human HuH7 cells in presence of 40% human serum to EC50 for HCV genotype-1b infected in human HuH7 cells; type: functional, Hepacivirus hominis
[24] = biological target: hERG (Homo sapiens, UniProt Q12809); assay: Inhibition of human ERG at 10 uM by patch clamp assay
Chain of hERG (Q12809 whole entry): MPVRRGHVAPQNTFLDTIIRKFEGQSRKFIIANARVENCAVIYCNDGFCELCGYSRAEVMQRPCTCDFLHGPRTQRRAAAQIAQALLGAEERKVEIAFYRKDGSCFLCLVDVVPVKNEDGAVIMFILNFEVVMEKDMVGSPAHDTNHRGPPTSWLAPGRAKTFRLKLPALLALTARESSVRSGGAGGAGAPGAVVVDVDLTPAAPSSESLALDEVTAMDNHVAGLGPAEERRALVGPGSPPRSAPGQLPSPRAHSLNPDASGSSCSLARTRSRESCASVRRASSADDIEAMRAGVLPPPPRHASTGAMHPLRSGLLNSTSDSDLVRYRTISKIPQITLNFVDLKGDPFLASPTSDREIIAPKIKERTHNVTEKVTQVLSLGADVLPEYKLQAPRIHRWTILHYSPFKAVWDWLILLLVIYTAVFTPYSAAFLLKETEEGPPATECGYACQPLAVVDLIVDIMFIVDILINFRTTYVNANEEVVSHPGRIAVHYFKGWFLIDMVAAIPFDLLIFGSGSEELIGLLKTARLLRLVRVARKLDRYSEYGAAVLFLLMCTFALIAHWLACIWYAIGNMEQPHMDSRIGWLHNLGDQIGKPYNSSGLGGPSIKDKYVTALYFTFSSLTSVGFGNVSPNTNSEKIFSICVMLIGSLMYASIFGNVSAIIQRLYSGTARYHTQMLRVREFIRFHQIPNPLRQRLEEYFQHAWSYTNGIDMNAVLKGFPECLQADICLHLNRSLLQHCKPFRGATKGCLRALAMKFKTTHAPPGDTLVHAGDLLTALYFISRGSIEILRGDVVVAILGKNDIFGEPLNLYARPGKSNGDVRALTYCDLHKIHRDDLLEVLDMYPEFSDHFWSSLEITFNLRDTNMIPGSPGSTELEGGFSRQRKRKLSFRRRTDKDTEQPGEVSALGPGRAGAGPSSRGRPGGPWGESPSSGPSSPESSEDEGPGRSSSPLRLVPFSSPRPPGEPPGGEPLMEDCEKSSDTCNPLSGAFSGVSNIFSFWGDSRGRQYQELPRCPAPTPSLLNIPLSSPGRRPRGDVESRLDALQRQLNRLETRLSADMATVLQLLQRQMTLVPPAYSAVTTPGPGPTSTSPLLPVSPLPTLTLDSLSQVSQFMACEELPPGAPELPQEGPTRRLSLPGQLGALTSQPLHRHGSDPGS

[25] = Oral bioavailability in Sprague-Dawley rat at 6 mg/kg by LC/MS/MS analysis; type: ADME, organism-based; settings: in vivo; in short: as §3
[26] = system: Rattus norvegicus; assay: Half life in Sprague-Dawley rat at 2 mg/kg,iv by LC/MS/MS analysis; type: ADME, organism-based; settings: in vivo
In short: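 A 10 min constant-rate jugular vein infusion was given in 90:10 PEG-400/ethanol (v/v), n = 3 rats. Plasma was sampled predose and at 10, 15, 30, 45, 60 min and 2, 4, 6, 8, 24 h, then assayed by LC/MS/MS. Clearance and apparent terminal t1/2 were estimated by noncompartmental analysis.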

[27] = Drug uptake in Sprague-Dawley rat liver at 6 mg/kg, po administered via gavage after 24 hrs by LC/MS/MS analysis; type: ADME, organism-based; settings: read-out: Drug uptake; in short: as §1
[28] = biological target: Voltage-gated inwardly rectifying potassium channel KCNH2 (Homo sapiens, UniProt Q12809); assay: Inhibition of human ERG by thallium flux assay
Chain of Voltage-gated inwardly rectifying potassium channel KCNH2 (Q12809 whole entry): as above

[29] = Cmax in Sprague-Dawley rat at 6 mg/kg, po administered via gavage by LC/MS/MS analysis; type: ADME, organism-based; parameters: dose 6 mg/kg, route oral; settings: in vivo; in short: as §3
[30] = system: Hepatitis C virus; assay: Ratio of EC50 for HCV genotype 1a infected in human HuH7 cells in presence of 40% human serum to EC50 for HCV genotype 1a infected in human HuH7 cells; type: functional, Hepacivirus hominis, subtype 1a
[31] = Ratio of IC50 for HCV genotype 1b […] replicase to EC50 for HCV genotype 1b infected in human HuH7 cells; parameters: species or system Hepatitis C virus subtype 1b
[32] = Inhibition of HCV genotype 1b NS5B replicase expressed in Escherichia coli BL21(DE3) using polyA/biotinylated oligo(dT12) as template/primer in presence of [3H]UTP after 60 mins by SPA assay; parameters: species or system Hepatitis C virus subtype 1b

| SMILES | EC50 [1] | EC50 [2] | half-life [4] | logD [5] | half-life [6] | EC50 [7] | IC50 [9] | IC50 [10] | half-life [11] | Papp [13] | concentration at 6 h [15] | half-life [16] | EC50 [17] | further results |
| --- | --- | --- | --- | --- | --- | --- | --- | --- | --- | --- | --- | --- | --- | --- |
| CNC(=O)c1c(-c2ccc(F)cc2)oc2ccc(-c3cc(C(=O)NC4(c5ccccn5)CC4)ccc3C)cc12 | 0.055 µM | 0.0028 µM | 0.233 h | 5.42 | 1.02 h | 1.6 µM | 1 µM | 4.1 µM | 1.8 h | 99.9 ×10⁻⁶ cm/s | 15.7 µM | 0.333 h | 0.0019 µM | concentration at 6 h [3]: 1.64 µM; CL/F [8]: 14 mL/min/kg; remaining at 10 min [12]: 82%; remaining at 10 min [14]: 89% |
| CNC(=O)c1c(-c2ccc(F)cc2)oc2ccc(-c3cc(C(=O)NC4(c5ncccn5)CC4)ccc3C)cc12 | 0.051 µM | 0.0023 µM | 0.767 h | 4.76 | 1.43 h | > 50 µM | 3.9 µM | 11.4 µM | > 2 h | 76.9 ×10⁻⁶ cm/s | 8.7 µM | 0.85 h | 0.001 µM | Kp at 24 h [18]: 2.4; AUC [19]: 48.7 µM·h; Tmax [20]: 4.7 h; Vdss [21]: 6.1 L/kg; CC50 at 72 h [22]: 20 µM; Ratio EC50 [23]: 4; inhibition at 10 µM [24]: 96%; bioavailability [25]: > 100%; t1/2 [26]: 5.3 h; concentration at 24 h [27]: 0.614 µM; IC50 [28]: 4.8 µM; Cmax [29]: 6.7 µM; Ratio EC50 [30]: 4 |
| CNC(=O)c1cccc(-c2ccc3oc(-c4ccc(F)cc4)c(C(=O)NC)c3c2)c1 |  |  |  |  |  |  |  |  |  |  |  |  | 0.59 µM | Ratio IC50/EC50 [31]: 2; IC50 [32]: 2.2 µM |
